The text below walks through data of ChEMBL document CHEMBL1153955, “Indolylarylsulfones bearing natural and unnatural amino acids. Discovery of potent inhibitors of HIV-1 non-nucleoside wild type and resistant mutant strains reverse transcriptase and coxsackie B4 virus” (J Med Chem, 2009).

Data set [1] relates to Human immunodeficiency virus 1. Description: Antiviral activity against HIV1 with reverse transcriptase Y188L mutation in human CEM cells assessed as protection against virus-induced cytopathicity. It counts as functional, organism-based. To be noted: Human immunodeficiency virus 1, CCRF-CEM. Summed up: (§1)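 CEM cells (~3 × 10⁵ cells/mL) were infected with ~100 CCID₅₀ virus per mL and seeded with serial compound dilutions. After 4 days at 37 °C, syncytium (giant cell) formation was scored microscopically. EC₅₀ is the concentration giving 50% protection against virus cytopathicity.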
On the technique in general: Protection from cytopathic effect is a common read-out in antiviral testing.

The test system of data set [2] is Human immunodeficiency virus 1. As to the kind of experiment: Antiviral activity against HIV1 with reverse transcriptase K103N mutation in human CEM cells assessed as protection against virus-induced cytopathicity. It is filed as functional, organism-based. As to conditions: Human immunodeficiency virus 1, CCRF-CEM. Summed up: as §1
Data set [3] concerns Human immunodeficiency virus 1. Description: Antiviral activity against HIV1 with reverse transcriptase L100I mutation in human CEM cells assessed as protection against virus-induced cytopathicity. It is filed as functional, organism-based. To be noted: Human immunodeficiency virus 1, CCRF-CEM. Summed up: as §1
Data set [4] relates to Human immunodeficiency virus 1. Description: Antiviral activity against HIV1 with reverse transcriptase Y181I mutation in human CEM cells assessed as protection against virus-induced cytopathicity. It counts as functional, organism-based. As to conditions: Human immunodeficiency virus 1, CCRF-CEM. Summed up: as §1
The test system of data set [5] is Human immunodeficiency virus 1. Description: Antiviral activity against HIV1 with reverse transcriptase Y181C mutation in human CEM cells assessed as protection against virus-induced cytopathicity. It counts as functional, organism-based. As to conditions: Human immunodeficiency virus 1, CCRF-CEM. Summed up:
as §1

Data set [6] concerns Influenza A virus. As to the kind of experiment: Antiviral activity against influenza H1N1 virus in MDCK cells assessed as reduction of virus-induced cytopathicity by MTS method. It counts as functional, organism-based. To be noted: Influenza A virus, H1N1, MDCK.
Data set [7] in a line: Cytotoxicity against feline CRFK cells by MTS assay. It counts as cell-based, Felis catus. As to conditions: cat. (In general: Tetrazolium assays rely on reduction of a dye to a coloured formazan, in cell work by metabolically active cells.)
The test system of another data set is Human respirovirus 3. As to the kind of experiment: Antiviral activity against Parainfluenza virus type 3 in african green monkey Vero cells assessed as protection against virus-induced cytopathicity. It is filed as functional, organism-based. As to conditions: Human respirovirus 3, Vero. Summed up:
(§2)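 Confluent cell monolayers inoculated with 100 CCID₅₀ virus. After 1-2 h adsorption, residual virus removed and cultures incubated with varying compound concentrations. Cytopathicity scored once it reached completion in untreated infected controls. EC₅₀ = dose reducing virus-induced cytopathogenicity by 50%.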

The next data set concerns Felid alphaherpesvirus 1. As to the kind of experiment: Antiviral activity against Feline herpesvirus in feline […] cells assessed as inhibition of virus-induced cytopathicity. It counts as functional, organism-based.
Data set [8] concerns Influenza B virus. Description: Antiviral activity against influenza B virus in MDCK cells assessed as reduction of virus-induced cytopathicity by visual cytopathic effect scoring method. It is filed as functional, organism-based.
Data set [9] can be described thus: Cytotoxicity against human HEL cells assessed as drug level causing microscopically detectable alteration of normal cell morphology after 3 days. It is filed as cell-based.
Data set [10] has as its system Influenza B virus. Description: Antiviral activity against influenza B virus in MDCK cells assessed as reduction of virus-induced cytopathicity by MTS method. It is filed as functional, organism-based.
Data set [11] relates to Vesicular stomatitis virus. As to the kind of experiment: Antiviral activity against VSV in human HEL cells assessed as protection against virus-induced cytopathicity. It is filed as functional, organism-based.
For data set [12], the system named is Coxsackievirus B4. As to the kind of experiment: Antiviral activity against Coxsackievirus B4 in human HeLa cells assessed as protection against virus-induced cytopathicity. It is filed as functional, organism-based. As to conditions: Enterovirus B. Summed up:
as §2

In another data set the test system is Human alphaherpesvirus 2. As to the kind of experiment: Antiviral activity against HSV2 G in human HEL cells assessed as protection against virus-induced cytopathicity. It is filed as functional, organism-based. To be noted: Human alphaherpesvirus 2, strain G. Summed up: as §2
Data set [13] has as its system Influenza A virus H3N2. Description: Antiviral activity against influenza H3N2 virus in MDCK cells assessed as reduction of virus-induced cytopathicity by MTS method. It counts as functional, organism-based.
The test system of data set [14] is Influenza A virus. As to the kind of experiment: Antiviral activity against influenza H1N1 virus in MDCK cells assessed as reduction of virus-induced cytopathicity by visual cytopathic effect scoring method. It is filed as functional, organism-based.
The test system of data set [15] is Influenza A virus H3N2. As to the kind of experiment: Antiviral activity against influenza H3N2 virus in MDCK cells assessed as reduction of virus-induced cytopathicity by visual cytopathic effect scoring method. It counts as functional, organism-based.
The next data set deals with Feline coronavirus. Description: Antiviral activity against Feline coronavirus in feline […] cells assessed as inhibition of virus-induced cytopathicity. It counts as functional, organism-based. To be noted: Alphacoronavirus 1.
Data set [16] deals with Mammalian orthoreovirus 1. As to the kind of experiment: Antiviral activity against Reovirus 1 in african green monkey Vero cells assessed as protection against virus-induced cytopathicity. It counts as functional, organism-based. To be noted: Mammalian orthoreovirus 1, Vero. Summed up:
as §2

Data set [17] has as its system Human immunodeficiency virus 1. As to the kind of experiment: Antiviral activity against HIV1 3B in human CEM cells assessed as protection against virus-induced cytopathicity after 4 days. It counts as functional, organism-based. To be noted: Human immunodeficiency virus 1, 3B, CCRF-CEM, 96 h. Summed up:
(§3)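 CEM cells (~3 × 10⁵ cells/mL) infected with ~100 CCID₅₀ per mL of HIV-1 (IIIB) or HIV-2 (ROD), then seeded into wells containing compound dilutions. After 4 days at 37 °C, syncytium (giant cell) formation was examined microscopically. EC₅₀ = concentration protecting CEM cells from HIV cytopathicity by 50%.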

Data set [18] relates to Respiratory syncytial virus. Description: Antiviral activity against RSV Long in human HeLa cells assessed as protection against virus-induced cytopathicity. It is filed as functional, organism-based. Summed up: as §2
Data set [19] can be described thus: Antiproliferative activity against human Molt4/C8 cells after 3 days. It counts as cell-based. To be noted: MOLT-4, 72 h. Summed up:
(§4)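 Cells seeded at 5 × 10⁴ to 7.5 × 10⁴ cells/200 µL with or without serial compound dilutions; incubated at 37 °C for 2 days (L1210) or 3 days (Molt4/C8, CEM). Cell numbers counted with a Coulter counter. CC₅₀ = concentration reducing proliferation by 50% versus untreated controls, read from plots of cell number (% of control) against concentration. Means of at least two independent experiments.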

Data set [20] in a line: Cytotoxicity against MDCK cells assessed as drug level causing microscopically detectable alteration of normal cell morphology. It is filed as cell-based, Canis lupus familiaris. As to conditions: dog.
The nature of data set [21]: Cytotoxicity against human HeLa cells assessed as drug level causing microscopically detectable alteration of normal cell morphology after 3 days. It counts as cell-based. Summed up:
(§5)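 Serial compound dilutions added to confluent HeLa or Vero monolayers. MCC = minimum concentration causing microscopically detectable alteration of cell morphology after 3 days of incubation.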

In a further data set the test system is L1210. As to the kind of experiment: Antiproliferative activity against mouse L1210 cells after 2 days. It counts as cell-based. As to conditions: L1210, 48 h. Summed up:
as §4

In a further data set the test system is Sindbis virus. As to the kind of experiment: Antiviral activity against Sindbis virus in african green monkey Vero cells assessed as protection against virus-induced cytopathicity. It is filed as functional, organism-based. Summed up:
as §2

For data set [22], the system named is Human alphaherpesvirus 1. As to the kind of experiment: Antiviral activity against HSV1 KOS in human HEL cells assessed as protection against virus-induced cytopathicity. It is filed as functional, organism-based. As to conditions: Human alphaherpesvirus 1, KOS.
In data set [23] the target is Human immunodeficiency virus type 1 reverse transcriptase (Human immunodeficiency virus 1, UniProt Q72547, K103N). As to the kind of experiment: Inhibition of HIV1 reverse transcriptase p66/p51 K103N mutant. To be noted: read-out: IC50. Summed up:
(§6)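 Substrate was 0.5 µg poly(rA)/oligo(dT) 10:1 (0.3 µM 3′-OH ends) with 10 µM [³H]dTTP, at 37 °C. Acid-precipitable radioactivity was counted on GF/C filters after TCA washes.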

A further data set has as its system Punta Toro virus. As to the kind of experiment: Antiviral activity against Punta Toro virus in african green monkey Vero cells assessed as protection against virus-induced cytopathicity. It is filed as functional, organism-based. Summed up: as §2
Data set [24] in a line: Cytotoxicity against african green monkey Vero cells assessed as drug level causing microscopically detectable alteration of normal cell morphology after 3 days. It counts as cell-based. To be noted: chlorocebus sabaeus. Summed up:
as §5

For data set [25], the target named is Human immunodeficiency virus type 1 reverse transcriptase (Human immunodeficiency virus 1, UniProt Q72547, Y181I). Description: Inhibition of HIV1 reverse transcriptase p66/p51 Y181I mutant. To be noted: read-out: IC50. Summed up: as §6
Data set [26] has as its system Human alphaherpesvirus 1. As to the kind of experiment: Antiviral activity against thymidine kinase deficient and acyclovir resistant HSV1 KOS in human HEL cells assessed as protection against virus-induced cytopathicity. As to conditions: Human alphaherpesvirus 1, KOS. It counts as functional, organism-based.
Another data set relates to Vaccinia virus. As to the kind of experiment: Antiviral activity against Vaccinia virus Lederle in human HEL cells assessed as protection against virus-induced cytopathicity. It is filed as functional, organism-based. As to conditions: Orthopoxvirus vaccinia.
Data set [27] has as its system Coxsackievirus B4. Description: Antiviral activity against Coxsackievirus B4 in african green monkey Vero cells assessed as protection against virus-induced cytopathicity. It is filed as functional, organism-based. As to conditions: Enterovirus B. Summed up: as §2
Data set [28] addresses Human immunodeficiency virus type 1 reverse transcriptase (Human immunodeficiency virus 1, UniProt Q72547, L100I). As to the kind of experiment: Inhibition of HIV1 reverse transcriptase p66/p51 L100I mutant. To be noted: read-out: IC50. Summed up:
as §6

In data set [29] the test system is Vesicular stomatitis virus. As to the kind of experiment: Antiviral activity against VSV in human HeLa cells assessed as protection against virus-induced cytopathicity. It is filed as functional, organism-based.
In data set [30] the test system is Human immunodeficiency virus 2. As to the kind of experiment: Antiviral activity against HIV2 ROD in human CEM cells assessed as protection against virus-induced cytopathicity after 4 days. It counts as functional, organism-based. As to conditions: Human immunodeficiency virus 2, ROD, CCRF-CEM, 96 h. Summed up:
as §3

The subject of the next data set is CCRF-CEM. Description: Antiproliferative activity against human CEM cells after 3 days. It is filed as cell-based. To be noted: 72 h. Summed up:
as §4

The nature of data set [31]: Cytotoxicity against MDCK cells by MTS assay. It is filed as cell-based, Canis lupus familiaris. To be noted: dog.
For data set [32], the target named is Human immunodeficiency virus type 1 reverse transcriptase (Human immunodeficiency virus 1, UniProt Q72547). Description: Inhibition of HIV1 reverse transcriptase p66/p51. As to conditions: read-out: IC50.

For `O=C1Nc2ccc(Cl)cc2[C@@](C#CC2CC2)(C(F)(F)F)O1` [EFAVIRENZ], the IC50 in data set [1] worked out at 0.76 µM; in data set [2], 0.13 µM; in data set [3] it was 0.022 µM; in data set [4], 0.012 µM; in [5], 0.16 µM.

With `Cc1cc(C)cc(S(=O)(=O)c2c(C(=O)NCCS(N)(=O)=O)[nH]c3ccc(Cl)cc23)c1`, the EC50 in the data set on Influenza A virus [6] was above 4 µM; with Human respirovirus 3, above 20 µM; in the data set on Felid alphaherpesvirus 1, above 4 µM; in the data set on Influenza B virus [8] it was above 4 µM; in the data set with Influenza B virus [10] it was above 4 µM; in data set [11], above 4 µM. In addition, the concentration giving a half-maximal response (EC50) with Coxsackievirus B4 [12], in the data set with Human alphaherpesvirus 2, with Influenza A virus H3N2 [13], in the data set with Influenza A virus [14], in the data set with Influenza A virus H3N2 [15] and with Feline coronavirus was above 4 µM in each case. For the same molecule, the EC50 in [16] was 20 µM; in data set [17] it was 0.0014 µM; in [18], above 4 µM; in the data set on Sindbis virus, 20 µM; in the data set with Human alphaherpesvirus 1 [22] it was above 4 µM; in the data set with Punta Toro virus, 20 µM. Also, the EC50 in the data set on Human alphaherpesvirus 1 [26] was above 4 µM; with Vaccinia virus, above 4 µM; with Coxsackievirus B4 [27], 9 µM; in data set [29] it was above 4 µM; in [30], above 10 µM. The CC50 in [7] was found to be 8.5 µM; in [31] it was 7.9 µM. Moreover, the results for the MCC at 72 h in data set [9], in data set [21] and in [24] were 20 µM, 20 µM and 100 µM, respectively. Besides, the IC50 is above 1 µM in [1]; 12 µM in [19]; 0.04 µM in [2]; 20 µM in the data set on L1210; 0.0012 µM in data set [3]; above 1 µM in data set [4]. The IC50 is 0.584 µM in data set [23]; above 40 µM in data set [25]; 0.025 µM in data set [28]; 14 µM in the data set on CCRF-CEM; 0.23 µM in data set [5]; 0.0004 µM in [32]. Also, in [20], the MCC came out at 20 µM.

As usually defined, the IC50 is the midpoint of a concentration-inhibition curve. What is called EC50 is the midpoint of the concentration-response curve. As a reminder, the CC50 is the concentration giving 50% cytotoxicity.
